Rce1 inh = yeast Rce1p protease inhibitors, primary screen, biochemical, fluorescence, cell-free homogeneous; AID 2563, 2010; CAAX prenyl protease 2 (Saccharomyces cerevisiae (strain ATCC 204508 / S288c)), Q03530; calls only; hit rate 0.27% among 290,000; yeast membranes, quenched prenylated peptide cleavage fluorescence;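 active = fall in fluorescence gain of 50% or more versus controls, with final raw signal at or below 3038400; inconclusive = same 50% fall but final raw signal above 3038400; inactive = fall in fluorescence gain under 50%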
AI-2 QS modul = Vibrio harveyi AI-2 quorum sensing modulators, primary screen, JMH597 strain, luminescence/OD600 ratio; Vibrio harveyi JMH597 AI-2 luminescence/OD600 ratio, 9 h; hits give low values; strain lacks LuxN and CqsS sensors; 0 = neutral-control median; activity change, % at 7.5 µM; AID 2094, 2009; hit rate 0.4% among 300,000; in the data active = activity change below about -75%, passing the limit was not always enough; inconclusive = no clear call, values can overlap the other calls;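 note: luminescence divided by OD600 gain over 9 h not by final OD600 alone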
DYRK1A inh = rat Dyrk1A kinase inhibitors, primary screen, biochemical, single point, plate reader. Dual specificity tyrosine-phosphorylation-regulated kinase 1A (Rattus norvegicus), Q63470. ADP-Glo luminescence, NFATc1 peptide. inhibition, % at 12.5 µM. hit rate 0.43% among 310,000. AID 504441, 2011; in the data active = inhibition above about 50%
GSK3A inh = blockers of GSK3A enzyme activity – biochemical, luminescence, cell-free homogeneous, HTS, primary screen | Glycogen synthase kinase-3 alpha (Homo sapiens), P49840 | inhibition, % at 10 µM | hit rate 0.1% among 320,000 | GSK-3 alpha kinase, ADP-Glo luminescence, 60 min;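 active = more than half of replicates show inhibition above 20%; inconclusive = some but at most half of replicates above 20% inhibition; inactive = no replicate shows inhibition above 20%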;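 note: GST-tagged GSK-3 alpha with peptide substrate and 25 µM ATP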
Target sequence (P49840 whole entry, looked up): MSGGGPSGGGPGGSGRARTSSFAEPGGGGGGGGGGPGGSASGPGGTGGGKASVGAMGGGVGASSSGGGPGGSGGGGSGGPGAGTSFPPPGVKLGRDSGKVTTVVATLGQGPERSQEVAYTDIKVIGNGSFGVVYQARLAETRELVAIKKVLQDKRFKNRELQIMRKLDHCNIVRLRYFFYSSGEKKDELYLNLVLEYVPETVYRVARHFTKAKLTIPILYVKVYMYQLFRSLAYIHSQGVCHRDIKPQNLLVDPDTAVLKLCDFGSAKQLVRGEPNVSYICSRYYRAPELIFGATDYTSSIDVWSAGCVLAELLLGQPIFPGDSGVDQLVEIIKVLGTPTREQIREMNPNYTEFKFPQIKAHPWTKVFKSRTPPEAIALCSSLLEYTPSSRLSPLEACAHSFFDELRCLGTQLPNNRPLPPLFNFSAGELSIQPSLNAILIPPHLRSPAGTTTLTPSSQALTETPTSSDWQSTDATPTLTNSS
STK33 kinase inh = inhibitors of purified STK33 kinase, primary screen, biochemical, ADP-Glo luminescence, homogeneous, cell-free | inhibition, % at 10 µM | MBP phosphorylation | hit rate 0.073% among 320,000;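 active = inhibition at or above 25%, using the most active replicate where run in duplicate; inactive = inhibition below 25%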
GSK3B inh = human GSK3beta kinase inhibitors, primary screen, biochemical, cell-free homogeneous, HTS; GST-GSK3beta kinase, ADP-Glo luminescence, 60 min; hits give low values; activity score (negative = inhibition), % at 10 µM; hit rate 0.038% among 300,000;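 active = more than half of replicate wells score below -50%, meaning over 50% inhibition versus plate controls; inconclusive = some replicates but at most half score below -50%; inactive = no replicate scores below -50%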
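Test system: GST-fused GSK3beta enzyme, cell-free | Quantity: 1.6 ng GST-GSK3beta enzyme per well | Reagent: 25 µM ATP with peptide substrate | Schedule: 60 min enzyme reaction, room temperature | Signal: Luminescent ADP-Glo measurement of ADP formed | Read-out basis: Score relative to plate controls | Control set: DMSO and 20 µM GW8510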
Of the large screens only hits and unclear results are named; the others gave an inactive call. Sampled rows, rich in hits. Any-hit rate of the full collection: about 0.99%.

COC1OC(COC(=O)c2ccccc2)C(OC(=O)c2ccccc2)C1OC(=O)c1ccccc1 (stereo not drawn)	none
O=C1NC(=O)C(c2cn(-c3ccccc3)nc2-c2ccc(F)cc2)N1 (stereo not drawn)	AI-2 QS modul -86.2 (no result: Rce1 inh)
O=C(O)c1ccccc1C(=O)Nc1ccc(Oc2cccc3ccccc23)cc1	none (no result: Rce1 inh, GSK3A inh, STK33 kinase inh)
CCN(CC)C1Oc2cc3c(cc2C(c2cc(OC)c(OC)c(OC)c2)C1C)OCO3 (stereo not drawn)	none (no result: Rce1 inh, AI-2 QS modul, GSK3A inh, STK33 kinase inh, GSK3B inh)
COc1cccc(-c2onc3ccc(C(=O)/C=C/N(C)C)cc23)c1	STK33 kinase inh 54
CCc1sc(C(=O)Nc2cccnc2)cc1Br	none
COc1cc2[nH]c3c(=O)n(CCN4CCOCC4)cnc3c2cc1OC	Rce1 inh active
COC(=O)c1cc(NC(=O)C2COc3ccccc3O2)cc(C(=O)OC)c1 (stereo not drawn)	STK33 kinase inh 28.9
O=C(CCN1CCCCO1)N1CCCC(Nc2cccc(F)c2)C1 (stereo not drawn)	none
O=C(Nc1cccc(N2C(=O)C=CC2=O)c1)c1cccs1	AI-2 QS modul inconclusive (no result: GSK3A inh, STK33 kinase inh)
Cc1nn(CC(N)=O)c(=O)c2ccccc12	none
O=S(=O)(Nc1c(O)ccc2ccccc12)c1cccc2ccccc12	none
Cc1ccc(Cc2c[nH]c(=S)s2)cc1	AI-2 QS modul -88.9
COc1cc(NC(=O)C2C3CCC(O3)C2C(=O)O)cc(OC)c1 (stereo not drawn)	none
CCOC(=O)c1nnn(-c2nonc2N)c1-c1ccccc1Cl	GSK3A inh 55
O=C(O)CCC1c2cc3c4cc2OC2Oc5cc6c(cc51)C(CCC(=O)O)c1cc5c7cc1OC(O6)c1cc6cc(c1)Oc1cc(cc(C(=O)O)c1)Oc1cc8cc(c1)C(Oc1cc(c(cc1C5CCC(=O)O)C3CCC(=O)O)OC(O4)c1cc(cc(c1)Oc1cc(cc(C(=O)O)c1)O8)Oc1cc(cc(C(=O)O)c1)Oc1cc(cc2c1)Oc1cc(cc(C(=O)O)c1)O6)O7 (stereo not drawn)	STK33 kinase inh 30.0 (no result: DYRK1A inh)
O=C(c1ccc(Cl)cc1)N(Cc1ccco1)C1CCS(=O)(=O)C1 (stereo not drawn)	none
CNC(=S)N/N=C/c1cn(Cc2c(F)cccc2Cl)c2ccccc12	Rce1 inh active
COc1ccc(NC(=O)CN2C(=O)COc3ccc(S(=O)(=O)N4CCCCC4)cc32)c(OC)c1	none
CC(C)(C)c1ccc(/C=N/Nc2ccc(C(=O)O)cc2)cc1	none
COc1ccc(NC(=O)CNc2cccc(C#N)c2)cc1Cl	AI-2 QS modul -79.9
Cc1ccc(S(=O)(=O)Nc2c(NC3CCCCC3)c3ccccc3oc2=O)c(C)c1	none
O=C(CC(Nc1ccc(F)cc1)c1ccccc1)c1ccccc1 (stereo not drawn)	Rce1 inh active
N=c1c2c(ncn1Cc1ccco1)Oc1ccc3ccccc3c1C2c1ccccc1 (stereo not drawn)	Rce1 inh active
COc1ccc(OC)c(/C=N/NC(=O)Cn2ccnc2C)c1	Rce1 inh active (no result: DYRK1A inh)
COc1ccc([N+](=O)[O-])c(S(=O)(=O)c2ccc(Cl)cc2)n1	AI-2 QS modul -145
CC(C)(C)c1n[nH]c(=S)n(/N=C/c2cccs2)c1=O	AI-2 QS modul -76.9
CC1Oc2ccccc2C=C1/C=N/Nc1ccc(C(=O)O)cc1 (stereo not drawn)	AI-2 QS modul -92
Nc1c(O)ccc2c1C(=O)c1ccccc1C2=O	STK33 kinase inh 35.5 (no result: DYRK1A inh)
COC(=O)c1cc(NC(=O)COC(=O)CN2C(=O)C3CC=CCC3C2=O)cc(C(=O)OC)c1 (stereo not drawn)	none (no result: Rce1 inh, AI-2 QS modul, GSK3A inh, STK33 kinase inh, GSK3B inh)
N=C1CCC(=N)c2c1c(O)c1ccccc1c2O	STK33 kinase inh 33
CCN1CCN(c2ccc(NC(=O)c3cc(S(=O)(=O)N4CCCC4)ccc3Cl)cc2)CC1	none (no result: Rce1 inh, AI-2 QS modul, GSK3B inh)
CCOc1ccccc1N1CCN(CC(=O)Nc2ccnn2C2CCCC2)CC1	none (no result: Rce1 inh, AI-2 QS modul, DYRK1A inh, GSK3B inh)
COc1ccc2c(c1)[nH]c1c(=O)n(CCN3CCOCC3)cnc12	none
COc1ccc(OC)c(Cc2nnc(CCC(=O)N3CCN(C4CCCC4)CC3)o2)c1	Rce1 inh active
CCCOc1ccc(-c2nc(=S)[nH][nH]2)cc1	AI-2 QS modul -84
O=C1C=CC(=O)N1c1cccc(-c2ccccc2)c1	AI-2 QS modul -212.3
COc1ccc(OC)c(/C=N/NC(=O)CSc2cc(C)nc3c(OC)cccc23)c1	Rce1 inh active
Cc1nonc1C(=O)N/N=C/c1ccc(O)cc1O	AI-2 QS modul -88.5
Cc1cccc(NCc2ccc(N(C)C)cc2)n1	none
CN(C)CCNC(=S)Nc1cccc(Cl)c1	none
CCOC(=O)c1nnn(-c2nonc2N)c1-c1ccc(OC)cc1	GSK3A inh 58
O=C(N/N=C/c1ccc([N+](=O)[O-])o1)C(O)c1ccccc1 (stereo not drawn)	AI-2 QS modul -88.6 (no result: DYRK1A inh)
Cc1ccc(Cc2c(C)[nH]c(=S)[nH]c2=O)cc1	none
CCOC(=O)c1nnn(-c2nonc2N)c1-c1cccc2ccccc12	none
C/C(=N\Nc1ncnc2sc(C)c(C)c12)c1ccccn1	AI-2 QS modul -88.0
O=C(COC(=O)c1cc[n+]([O-])cc1)Nc1cccc(F)c1	none (no result: Rce1 inh, AI-2 QS modul, GSK3B inh)
CC(=O)c1cnn(-c2cc(Oc3cccc(C)c3)ncn2)c1C	none
CC(C)[C@H](NS(=O)(=O)c1ccccc1)C(=O)Nc1ccccc1N1CCOCC1	none (no result: Rce1 inh, AI-2 QS modul, GSK3B inh)
COC(=O)c1nnn(-c2nonc2N)c1CSc1ccc(Cl)cc1	none
CCOc1ccc(CN(C)C(=O)c2ccc(S(=O)(=O)N(C)c3ccccc3OC)cc2)cc1	none (no result: Rce1 inh, AI-2 QS modul, DYRK1A inh, GSK3B inh)
CCCCCCCCCCOC(=O)Cn1c(COc2ccc(Cl)cc2)[n+](C)c2ccccc21	STK33 kinase inh 32
O=C(/C=C/c1ccccc1)NCCC1=CCCCC1	AI-2 QS modul -86
O=C(CN1C(=O)/C(=C\c2cccc(Br)c2)Oc2ccccc21)NCC1CCCO1 (stereo not drawn)	Rce1 inh active

Screening results from PubChem BioAssay.
